# According to ChEMBL document CHEMBL4020839, “Class I HDAC Inhibitors Display Different Antitumor Mechanism in Leukemia and Prostatic Cancer Cells Depending on Their p53 Status” (J Med Chem, 2018):
# Activity calls are given as the source filed them. No cut-off for these calls is given here.
# Key:
# MV4-11 [1] = assay: Induction of p53 degradation in human MV4-11 cells up to 2 uM up to 6 hrs by Western blot analysis; type: functional, cell-based
# Histone deacetylase 2 [2] = biological target: T1, Histone deacetylase 2 (Homo sapiens, UniProt Q92769); settings: 0.25 to 2 uM
# T1 sequence (Q92769 whole entry): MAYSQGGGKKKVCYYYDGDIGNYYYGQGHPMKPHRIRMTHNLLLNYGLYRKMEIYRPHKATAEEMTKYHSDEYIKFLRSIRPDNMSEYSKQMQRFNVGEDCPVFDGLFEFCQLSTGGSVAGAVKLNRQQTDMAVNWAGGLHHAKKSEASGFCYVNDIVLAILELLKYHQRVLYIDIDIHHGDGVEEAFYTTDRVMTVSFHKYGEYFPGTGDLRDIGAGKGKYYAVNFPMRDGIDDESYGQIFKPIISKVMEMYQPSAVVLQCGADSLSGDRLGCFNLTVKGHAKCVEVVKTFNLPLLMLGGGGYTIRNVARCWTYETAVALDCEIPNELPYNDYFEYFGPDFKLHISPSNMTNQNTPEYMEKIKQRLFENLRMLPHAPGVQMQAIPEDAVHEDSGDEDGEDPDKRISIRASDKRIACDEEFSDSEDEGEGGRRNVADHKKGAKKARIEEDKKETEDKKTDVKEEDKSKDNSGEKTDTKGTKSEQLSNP
# Histone deacetylase 5 = Histone deacetylase 5 (Homo sapiens, UniProt Q9UQL6); assay: Inhibition of recombinant human HDAC5 expressed in baculovirus expression system using Boc-Lys(trifluoroacetyl)-AMC as substrate preincubated for 1 hr followed by substrate addition measured after 2 hrs by fluorescence assay
# Sequence of Histone deacetylase 5 (Q9UQL6 whole entry): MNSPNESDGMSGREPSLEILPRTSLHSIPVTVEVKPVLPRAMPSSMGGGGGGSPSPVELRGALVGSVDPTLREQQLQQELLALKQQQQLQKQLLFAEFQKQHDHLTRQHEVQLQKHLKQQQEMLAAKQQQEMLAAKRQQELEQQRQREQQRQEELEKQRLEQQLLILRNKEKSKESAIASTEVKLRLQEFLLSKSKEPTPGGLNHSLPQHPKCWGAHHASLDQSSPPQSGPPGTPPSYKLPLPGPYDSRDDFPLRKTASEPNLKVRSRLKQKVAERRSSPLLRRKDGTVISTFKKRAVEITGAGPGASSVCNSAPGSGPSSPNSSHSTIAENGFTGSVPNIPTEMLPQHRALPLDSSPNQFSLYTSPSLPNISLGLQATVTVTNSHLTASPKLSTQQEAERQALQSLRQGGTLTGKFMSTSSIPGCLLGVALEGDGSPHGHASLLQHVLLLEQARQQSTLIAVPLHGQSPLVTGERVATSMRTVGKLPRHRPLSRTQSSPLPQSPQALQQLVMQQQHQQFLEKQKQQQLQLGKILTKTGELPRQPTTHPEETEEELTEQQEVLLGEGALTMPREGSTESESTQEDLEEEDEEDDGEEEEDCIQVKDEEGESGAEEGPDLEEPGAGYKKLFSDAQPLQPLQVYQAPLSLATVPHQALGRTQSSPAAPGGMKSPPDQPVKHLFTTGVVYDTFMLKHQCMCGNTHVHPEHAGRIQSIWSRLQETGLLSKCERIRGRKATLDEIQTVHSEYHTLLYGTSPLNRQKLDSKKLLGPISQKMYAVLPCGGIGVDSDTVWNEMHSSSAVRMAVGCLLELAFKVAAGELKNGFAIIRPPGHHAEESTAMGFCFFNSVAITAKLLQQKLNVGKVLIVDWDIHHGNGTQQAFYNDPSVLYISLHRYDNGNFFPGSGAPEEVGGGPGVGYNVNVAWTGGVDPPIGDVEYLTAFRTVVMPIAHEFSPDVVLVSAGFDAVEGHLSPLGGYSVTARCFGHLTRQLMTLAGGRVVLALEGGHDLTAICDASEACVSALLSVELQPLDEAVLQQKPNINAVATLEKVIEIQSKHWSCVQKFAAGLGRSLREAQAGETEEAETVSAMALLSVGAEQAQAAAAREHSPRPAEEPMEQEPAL
# How it was run: (§1)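 Recombinant HDAC incubated with serial compound dilutions at 30 °C for 1 h. Reaction run 2 h at 30 °C, stopped with developer containing trypsin and TSA. Fluorescence read after 30 min at 360/460 nm. Inhibition relative to control wells; IC50 from variable-slope fit.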
# MV4-11 [3] = assay: Induction of apoptosis in human MV4-11 cells assessed as increase in cleaved PARP level at 1 to 2 uM after 24 hrs by Western blot method; type: functional, cell-based
# How it was run: (§2)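 MV4-11 (1,500,000/well) or PC-3 (300,000/well) grown 12 h, then treated 24 h at 1 and 2 μM, with 5 μM SAHA as reference. RIPA lysis, sonication and centrifugation, BCA normalization. NuPAGE 4–12% Bis-Tris gel in MES, transfer, primary antibodies 1/1000 overnight at 4 °C. Actin as loading control.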
# MV4-11 [4] = assay: Induction of p53 degradation in human MV4-11 cells up to 500 nM after 6 hrs in presence of proteasome inhibitor bortezomib by Western blot analysis; type: functional, cell-based
# Histone deacetylase 2 [5] = biological target: T1, Histone deacetylase 2; assay: Inhibition of full length recombinant human C-terminal FLAG/His-tagged HDAC2 expressed in baculovirus expression system using Boc-Lys(acetyl)-AMC as substrate preincubated for 1 hr followed by substrate addition measured after 2 hrs by fluorescence assay; how it was run: as §1
# Histone deacetylase 7 = biological target: T2, Histone deacetylase 7 (Homo sapiens, UniProt Q8WUI4); assay: Inhibition of recombinant human N-terminal GST-tagged HDAC7 (518-end residues) expressed in baculovirus expression system using Boc-Lys(trifluoroacetyl)-AMC as substrate preincubated for 1 hr followed by substrate addition measured after 2 hrs by fluorescence assay; how it was run: as §1
# T2 sequence (Q8WUI4 whole entry): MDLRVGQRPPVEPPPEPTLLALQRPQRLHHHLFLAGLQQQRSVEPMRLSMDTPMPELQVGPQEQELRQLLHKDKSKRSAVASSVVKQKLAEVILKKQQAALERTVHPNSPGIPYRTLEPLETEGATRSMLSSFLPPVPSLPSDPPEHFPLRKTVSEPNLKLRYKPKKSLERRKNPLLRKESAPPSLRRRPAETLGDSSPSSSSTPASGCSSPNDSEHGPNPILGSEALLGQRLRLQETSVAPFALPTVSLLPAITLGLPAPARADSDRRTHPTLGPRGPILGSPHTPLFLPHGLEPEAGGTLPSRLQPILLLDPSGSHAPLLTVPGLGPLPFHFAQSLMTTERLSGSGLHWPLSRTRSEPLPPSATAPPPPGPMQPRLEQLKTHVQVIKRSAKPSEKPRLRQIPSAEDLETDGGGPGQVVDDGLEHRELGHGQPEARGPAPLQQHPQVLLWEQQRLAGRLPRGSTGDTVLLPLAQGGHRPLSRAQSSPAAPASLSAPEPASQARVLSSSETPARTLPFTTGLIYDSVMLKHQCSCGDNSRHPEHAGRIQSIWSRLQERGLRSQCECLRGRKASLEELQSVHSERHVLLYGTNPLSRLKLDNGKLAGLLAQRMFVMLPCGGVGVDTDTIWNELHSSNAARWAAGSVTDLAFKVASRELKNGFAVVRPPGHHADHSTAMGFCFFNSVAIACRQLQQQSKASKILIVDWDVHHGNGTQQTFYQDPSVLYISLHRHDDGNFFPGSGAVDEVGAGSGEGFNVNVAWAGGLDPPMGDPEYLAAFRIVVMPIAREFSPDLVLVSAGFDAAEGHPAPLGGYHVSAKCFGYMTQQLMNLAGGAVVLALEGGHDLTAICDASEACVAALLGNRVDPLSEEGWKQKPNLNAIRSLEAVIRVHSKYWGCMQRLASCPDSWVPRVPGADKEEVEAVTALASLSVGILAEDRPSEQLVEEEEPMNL
# [6] = biological target: Histone deacetylase 3 (Homo sapiens) (UniProt O15379); settings: 0.25 to 2 uM
# Sequence of Histone deacetylase 3 (Homo sapiens) (O15379 whole entry): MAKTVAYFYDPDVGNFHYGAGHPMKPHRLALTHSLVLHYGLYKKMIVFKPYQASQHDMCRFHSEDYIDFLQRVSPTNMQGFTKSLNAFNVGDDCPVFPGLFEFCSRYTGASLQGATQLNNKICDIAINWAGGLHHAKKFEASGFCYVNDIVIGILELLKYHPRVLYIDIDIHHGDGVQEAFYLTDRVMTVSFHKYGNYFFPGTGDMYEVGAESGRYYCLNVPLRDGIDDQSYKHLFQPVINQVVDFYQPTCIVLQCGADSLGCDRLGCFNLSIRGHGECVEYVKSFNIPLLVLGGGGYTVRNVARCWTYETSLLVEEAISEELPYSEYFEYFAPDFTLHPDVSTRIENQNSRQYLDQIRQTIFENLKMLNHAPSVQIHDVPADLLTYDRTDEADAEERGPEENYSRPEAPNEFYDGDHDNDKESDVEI
# Histone deacetylase 1 [7] = biological target: T3, Histone deacetylase 1 (Homo sapiens, UniProt Q13547); settings: 0.25 to 2 uM
# T3 sequence (Q13547 whole entry): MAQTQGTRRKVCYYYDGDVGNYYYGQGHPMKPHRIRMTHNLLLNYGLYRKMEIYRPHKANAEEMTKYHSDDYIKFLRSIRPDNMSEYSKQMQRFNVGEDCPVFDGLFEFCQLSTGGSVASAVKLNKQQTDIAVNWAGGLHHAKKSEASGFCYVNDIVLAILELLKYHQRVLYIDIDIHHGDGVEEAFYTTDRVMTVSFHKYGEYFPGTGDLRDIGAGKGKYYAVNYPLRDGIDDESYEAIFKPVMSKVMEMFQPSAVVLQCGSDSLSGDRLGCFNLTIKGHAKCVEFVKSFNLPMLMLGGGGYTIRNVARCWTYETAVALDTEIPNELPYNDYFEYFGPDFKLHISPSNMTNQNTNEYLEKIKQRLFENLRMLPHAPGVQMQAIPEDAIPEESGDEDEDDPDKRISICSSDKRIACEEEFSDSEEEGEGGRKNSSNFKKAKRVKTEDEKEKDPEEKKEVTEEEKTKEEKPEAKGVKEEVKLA
# Histone deacetylase 2 [8] = biological target: T1, Histone deacetylase 2; settings: 0.25 to 2 uM; remark: listed apart in the source
# MV4-11 [9] = assay: Cell cycle arrest in human MV4-11 cells assessed as accumulation at subG1 phase after 24 hrs by propidium iodide staining based flow cytometry; type: functional
# Histone deacetylase 1 [10] = biological target: T3, Histone deacetylase 1; assay: Inhibition of full length recombinant human C-terminal FLAG/His-tagged HDAC1 expressed in baculovirus expression system using Boc-Lys(acetyl)-AMC as substrate preincubated for 1 hr followed by substrate addition measured after 2 hrs by fluorescence assay; how it was run: as §1
# PC-3 [11] = assay: Antiproliferative activity against human PC3 cells assessed as cell viability at 2 uM after 48 hrs by CellTiter-Blue assay relative to control; type: functional, cell-based
# How it was run: (§3)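 MV4-11 and PC-3 cells treated with 10 or 2 μM (or 0 μM) and sampled at 24 and 48 h. Viable cells measured by CellTiter-Blue resorufin fluorescence, read as in the EC50 assay, which is proportional to viable cell number. Representative of n = 2 experiments.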
# PC-3 [12] = assay: Antiproliferative activity against human PC3 cells assessed as cell viability at 10 uM after 48 hrs by CellTiter-Blue assay relative to control; type: functional; settings: PC-3, 48 h, read-out: Activity; how it was run: as §3
# [13] = biological target: Histone deacetylase 3/Nuclear receptor corepressor 2 (HDAC3/NCoR2) (Homo sapiens, UniProt O15379); assay: Inhibition of full length recombinant human C-terminal His-tagged HDAC3/N-terminal GST-tagged NCOR2 co-expressed in baculovirus expression system using Boc-Lys(acetyl)-AMC as substrate preincubated for 1 hr followed by substrate addition measured after 2 hrs by fluorescence assay; how it was run: as §1
# PC-3 [14] = assay: Induction of morphological changes in human PC3 cells at 2 to 10 uM after 48 hrs by phase contrast microscopic method; type: functional, cell-based
# How it was run: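 PC-3 cells treated 48 h with vehicle (DMSO), 2 μM or 10 μM and examined by phase-contrast light microscopy for morphology. Representative of n = 2.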
# [15] = biological target: Matrix metalloproteinase 2/9 (Homo sapiens) (UniProt P08253+P14780); assay: Inhibition of human MMP2/C-terminal hemopexin domain truncated MMP9 up to 50 uM preincubated for 10 to 15 mins followed by substrate addition measured after 2 hrs by fluorescence assay; type: protein assay
# Sequence of Matrix metalloproteinase 2/9 (Homo sapiens) (P08253 whole entry, looked up, the tested form may be a part): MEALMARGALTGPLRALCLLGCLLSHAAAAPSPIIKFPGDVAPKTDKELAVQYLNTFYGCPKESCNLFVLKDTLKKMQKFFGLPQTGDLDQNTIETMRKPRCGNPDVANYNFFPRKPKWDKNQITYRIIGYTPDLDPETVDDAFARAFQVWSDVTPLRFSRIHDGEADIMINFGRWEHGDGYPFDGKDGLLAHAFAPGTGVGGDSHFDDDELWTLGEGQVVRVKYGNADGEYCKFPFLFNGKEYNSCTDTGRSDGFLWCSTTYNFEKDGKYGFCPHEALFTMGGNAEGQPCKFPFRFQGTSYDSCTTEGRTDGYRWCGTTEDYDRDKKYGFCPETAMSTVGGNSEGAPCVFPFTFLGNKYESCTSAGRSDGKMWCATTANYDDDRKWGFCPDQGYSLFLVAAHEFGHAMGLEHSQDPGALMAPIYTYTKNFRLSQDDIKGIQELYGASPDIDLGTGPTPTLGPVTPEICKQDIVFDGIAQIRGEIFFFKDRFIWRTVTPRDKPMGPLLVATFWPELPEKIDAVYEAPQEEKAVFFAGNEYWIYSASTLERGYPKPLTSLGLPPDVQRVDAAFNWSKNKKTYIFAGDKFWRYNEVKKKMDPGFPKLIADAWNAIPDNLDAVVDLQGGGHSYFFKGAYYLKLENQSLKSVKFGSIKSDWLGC
# Sequence of Matrix metalloproteinase 2/9 (Homo sapiens) (P14780 whole entry, looked up, the tested form may be a part): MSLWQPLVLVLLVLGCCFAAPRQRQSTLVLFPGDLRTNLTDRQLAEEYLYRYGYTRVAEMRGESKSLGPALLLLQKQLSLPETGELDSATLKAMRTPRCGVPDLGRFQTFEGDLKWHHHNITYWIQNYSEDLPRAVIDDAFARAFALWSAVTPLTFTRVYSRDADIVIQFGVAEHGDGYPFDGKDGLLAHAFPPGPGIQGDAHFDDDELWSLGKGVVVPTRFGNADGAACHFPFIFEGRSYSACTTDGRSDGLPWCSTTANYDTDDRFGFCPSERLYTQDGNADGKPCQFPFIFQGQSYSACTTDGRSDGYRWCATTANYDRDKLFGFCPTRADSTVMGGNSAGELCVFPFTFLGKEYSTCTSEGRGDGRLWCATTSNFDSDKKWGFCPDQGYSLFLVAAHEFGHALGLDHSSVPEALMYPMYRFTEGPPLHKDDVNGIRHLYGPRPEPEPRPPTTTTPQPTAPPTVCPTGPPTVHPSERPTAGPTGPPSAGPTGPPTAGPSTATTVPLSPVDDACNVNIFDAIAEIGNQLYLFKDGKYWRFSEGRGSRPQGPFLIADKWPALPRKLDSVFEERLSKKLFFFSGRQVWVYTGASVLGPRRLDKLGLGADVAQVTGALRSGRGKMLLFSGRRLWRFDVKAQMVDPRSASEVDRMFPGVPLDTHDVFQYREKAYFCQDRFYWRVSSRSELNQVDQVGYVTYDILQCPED
# How it was run: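 Gelatinase kit assay: compound (100 μM stock), MMP inhibitor (40 μM stock) or activation buffer combined with MMP-2/MMP-9 in activation buffer. After 10–15 min, substrate added and incubated at 37 °C for 2 h. Fluorescence read at 320/405 nm.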
# PC-3 [16] = assay: Induction of apoptosis in human PC3 cells assessed as increase in cleaved caspase-3 level at 1 to 2 uM after 24 hrs by Western blot method; type: functional, cell-based; how it was run: as §2
structure (smiles),measurement,setting,value
CCCNNC(=O)c1ccc(NC(=O)[C@H](Cc2c[nH]c3ccccc23)NC(=O)c2ccc(OC)cc2)cc1,Activity,MV4-11 [1],Active
same,inhibition,Histone deacetylase 2 [2],Active
same,IC50,Histone deacetylase 5,> 50000 nM
same,Activity,MV4-11 [3],Active
same,Activity,MV4-11 [4],inactive
same,IC50,Histone deacetylase 2 [5],28 nM
same,IC50,Histone deacetylase 7,> 50000 nM
same,inhibition,[6],Active
same,inhibition,Histone deacetylase 1 [7],Active
same,inhibition,Histone deacetylase 2 [8],Active
same,Activity,MV4-11 [9],Dose-dependent effect
same,IC50,Histone deacetylase 1 [10],9.54 nM
same,Activity,PC-3 [11],inactive
same,viability at 10 µM,PC-3 [12],20%
same,IC50,[13],1.41 nM
same,Activity,PC-3 [14],inactive
same,inhibition,[15],inactive
same,Activity,PC-3 [16],inactive
